Experimental data taken from PMC11350716 (JACS Au, 2024).

Key:
[1] = format: in vivo; details: mice, intravenous, 0.02 mg/mouse as ICG, brains harvested after 48 h
Procedure, shortened: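 Mice received the test compound or free ICG alone by intravenous injection. Brains were harvested 48 h later and imaged for near-infrared ICG fluorescence, with instrument sensitivity set to 1,600–3,000 (fluorescence intensity a.u.).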

VIPR2 = details: read-out: antagonist activity IC50; cited from earlier work

With `CCCC[C@@H]1NC(=O)[C@H](CCC(=O)O)NC(=O)[C@H](C)NC(=O)[C@H](CC(C)C)NC(=O)[C@H](CCCC)NC(=O)[C@H](Cc2ccc(O)cc2)NC(=O)[C@H](CCCCN)NC(=O)[C@H](Cc2ccc(O)cc2)NC(=O)[C@H]([C@@H](C)O)NC(=O)[C@@H](NC(=O)[C@@H]2CCCN2C(=O)[C@@H](NC(=O)CNC(=O)CCOCCOCCOCCOCCn2nnc3c2-c2ccccc2CN(C(=O)CCNC(=O)CCOCCOCCOCCOCCOCCC(=O)NCCC(=O)N2Cc4ccccc4-c4c(nnn4CCNC(=O)CCCCCN4C(=CC=CC=CC=CC5=[N+](CCCCS(=O)(=O)[O-])c6ccc7ccccc7c6C5(C)C)C(C)(C)c5c4ccc4ccccc54)-c4ccccc42)c2ccccc2-3)[C@@H](C)O)CSSC[C@@H](C(=O)O)NC1=O` [ICG-KS-487] the “ICG fluorescence in the brain” value [1] was “Fluorescence was clearly observed”.
With `CC1(C)C(/C=C/C=C/C=C/C=C2\N(CCCCS(=O)(=O)O)c3ccc4ccccc4c3C2(C)C)=[N+](CCCCS(=O)(=O)[O-])c2ccc3ccccc3c21` [ICG, indocyanine green, reference compound] the “ICG fluorescence in the brain” value [1] was “but not in the brains”.
In the case of “Ac-(CPPYLP[KYLC)D]LI-NH2 (bicyclic or more) [KS-133]”, the IC50 (VIPR2) is listed as 25 nM.
